Data set [1] is described as follows: Single-dose pharmacokinetics in SD rats. It counts as in vivo. The following applies: after gavage or tail vein injection of V12. The procedure, abridged:
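Male SD rats (240–280 g), 4 groups of 3. Compound in DMSO/castor oil/saline 5%/5%/90%, dosed 1 mg/kg i.v. or 10 mg/kg orally. Blood drawn from fundus venous plexus at 2, 5, 15, 30 min and 1, 2, 4, 8, 24 h into heparin tubes, then centrifuged at 4°C for plasma. Plasma levels measured by LC-MS/MS with non-compartmental analysis.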

A further data set concerns various tumor cell lines. The data set can be described thus: Antiproliferative activity on various tumor cell lines. It counts as cell-based. The following applies: read-out: IC50 against a variety of cell lines. An outline of the steps: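 Cells seeded at 1000 per well in 18 μL medium and pre-incubated 24 h at 37°C, 5% CO2. Test compound in DMSO (final DMSO <0.1%) added at 10 points, 2-fold dilutions from 10 μM, then cultured 72 h. Cell-Titer glo reagent added and […]. Inhibition computed per concentration and IC50 obtained from sigmoid curve fit.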

Data set [2] in a line: Body weight of nude mice after oral administration. The following applies: oral doses 100 mg/kg and 300 mg/kg. The format is in vivo.

Molecules are shown by their SMILES.

In general, IC50 refers to the point on the concentration scale where inhibition reaches its midpoint. For the compound `CONC(=O)c1cccc2c1cc(C)n2-c1nc2c(c(NCc3ccccc3)n1)CCCN2` [V12, 1-(4-(Benzylamino)-5,6,7,8-Tetrahydropyrido[2,3-D]pyrimidin-2-Yl)-N-Methoxy-2-Methyl-1H-Indole-4-Carboxamide], the metabolism in vivo entry in data set [1] is “rapidly metabolizes into V13”. In the data set with various tumor cell lines, the IC50 was < 1000 nM. The “body weight of the nude mice” value in data set [2] is on record as “comparable to that of the control group”.
Consider `Cc1cc2c(C(=O)O)cccc2n1-c1nc2c(c(NCc3ccccc3)n1)CCCN2` [V13, 1-(4-(Benzylamino)-5,6,7,8-Tetrahydropyrido[2,3-D]pyrimidin-2-Yl)-2-Methyl-1H-Indole-4-Carboxylic Acid], for which, in the data set on various tumor cell lines, the IC50 is < 1000 nM.
